The test system of one series is CCRF-CEM. Put plainly: Cytotoxicity against human CEM cells after 72 hrs. It counts as functional, cell-based. In outline: (§1)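 Compounds tested over a range of concentrations on cells in RPMI 1640 medium at 37 °C for 72 h. IC50 taken as the concentration inhibiting cell growth by 50%.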
Series [1] in a line: Cytotoxicity against human Molt4/C8 cells after 72 hrs. The series is classed as functional, cell-based. The note with it: MOLT-4, 72 h. In outline: as §1
The next series concerns L1210. Put plainly: Cytotoxicity against mouse L1210 cells after 48 hrs. The series is classed as functional, cell-based. The note with it: L1210, 48 h. In outline:
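Murine L1210 lymphoid leukemia cells exposed to graded compound concentrations in RPMI 1640 at 37 °C for 48 h. IC50 is the concentration giving 50% growth inhibition.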

Series [2] in a line: Lipophilicity, log P of the compound. The series is classed as physicochemical. The settings on record: calculated. A digest of the protocol:
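Calculated logP, generated with the JME molecular editor rather than measured.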

A further series deals with Liver. The series can be described thus: Stimulation of respiration in rat liver mitochondria. It counts as functional. In outline: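 Liver mitochondria isolated from rats anesthetized with isoflurane and decapitated. Oxygen consumption measured by polarography. Compound tested at 10 μM, with a DMSO solvent control (4 μL). Differences judged against standard deviations.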

Calls of active or inactive are those of the source. No cut-off for these calls is given here. A value given as a limit tells only on which side of the number the result lay.

In general, IC50 refers to the point on the concentration scale where inhibition reaches its midpoint. High values mean weaker potency in that assay, low ones greater potency in that assay. For orientation: logP means a log measure of how a compound divides between an organic and an aqueous phase.

Turning to `O=C1/C(=C/c2ccc(Cl)cc2)CCC/C1=C\c1cccc([N+](=O)[O-])c1`, the results for the IC50 (in the series on CCRF-CEM; in series [1]; in the series on L1210) were 1.75 µM, 2.02 µM and 9.16 µM, respectively. The log partition coefficient (logP) in series [2] is 5.58.
Turning to `CN(C)c1ccc(/C=C2\CCC/C(=C\c3ccc([N+](=O)[O-])cc3)C2=O)cc1`, the IC50 (with CCRF-CEM; in series [1]; with L1210) was above 500 µM in each case. Further, the logP in series [2] was 5.03.
For `CN(C)c1ccc(/C=C2\CCC/C(=C\c3ccccc3[N+](=O)[O-])C2=O)cc1`, the IC50 was determined as 168 µM in the series on CCRF-CEM, 122 µM in series [1] and 164 µM in the series with L1210. In addition, the logP in series [2] was 4.8.
For `COc1ccc(/C=C2\CCC/C(=C\c3cccc([N+](=O)[O-])c3)C2=O)cc1`, the IC50 in the series on CCRF-CEM was determined as 8.22 µM; in series [1] it was 7.98 µM; with L1210 it was 29.5 µM. Further, the logP in series [2] was 4.96.
For `O=C1CCCC/C1=C\c1cccc([N+](=O)[O-])c1`, the IC50 in the series with CCRF-CEM came out at 8.12 µM; in series [1], 8.28 µM; in the series on L1210 it was 50.1 µM.
Regarding `COc1ccc(/C=C2\CCC/C(=C\c3ccc([N+](=O)[O-])cc3)C2=O)cc1`, the results for the IC50 (with CCRF-CEM; in series [1]; in the series on L1210) were 250 µM, 300 µM and 240 µM, respectively. Further, in series [2], the logP was 4.98.
Taken in the same sequence, the figures for `Cc1ccc(/C=C2\CCC/C(=C\c3ccc([N+](=O)[O-])cc3)C2=O)cc1` were 8.53 µM, 8.44 µM, 8.16 µM and 5.38.
Take `COc1cc(/C=C2\CCC/C(=C\c3ccc([N+](=O)[O-])cc3)C2=O)cc(OC)c1OC`: the IC50 in the series on CCRF-CEM came to 4.61 µM; in series [1] it was 6.42 µM; in the series on L1210 it was 6.97 µM. Further, the logP in series [2] is 4.56. Moreover, the result with Liver was Active.
On to `O=C1/C(=C/c2ccccc2)CCC/C1=C\c1ccccc1[N+](=O)[O-]`, for which the IC50 is 0.925 µM with CCRF-CEM, 1.48 µM in series [1] and 4.84 µM in the series on L1210. In addition, the logP in series [2] was 4.7.
Taken in the same sequence, the figures for `CN(C)c1ccc(/C=C2\CCC/C(=C\c3cccc([N+](=O)[O-])c3)C2=O)cc1` were 11.7 µM, 10.9 µM, 156 µM and 5.01.
As to `COc1cc(/C=C2\CCC/C(=C\c3cccc([N+](=O)[O-])c3)C2=O)cc(OC)c1OC`, the half-inhibitory concentration (IC50) with CCRF-CEM came out at 45.2 µM; in series [1] it was 44 µM; in the series with L1210 it was 42.2 µM. For the same compound, the logP in series [2] is 4.53.
For `O=C1CCCC/C1=C\c1ccccc1[N+](=O)[O-]`, the figures for the IC50 (with CCRF-CEM; in series [1]; in the series with L1210) were 36.4 µM, 33.3 µM and 23.8 µM, respectively.
Turning to `O=C1/C(=C/c2ccc(F)cc2)CCC/C1=C\c1ccccc1[N+](=O)[O-]`, the IC50 worked out at 1.51 µM in the series on CCRF-CEM, 1.87 µM in series [1] and 8.4 µM in the series on L1210. Besides, the logP in series [2] was 4.86.
With `O=C1CCCC/C1=C\c1ccc([N+](=O)[O-])cc1`, the 50% inhibitory concentration (IC50) worked out at 19.3 µM in the series on CCRF-CEM, 13.9 µM in series [1] and 46.5 µM in the series on L1210.
`Cc1ccc(/C=C2\CCC/C(=C\c3ccccc3[N+](=O)[O-])C2=O)cc1`: the IC50 with CCRF-CEM came out at 6.09 µM; in series [1], 7.52 µM; in the series with L1210, 7.77 µM. In addition, the logP in series [2] is 5.15.
For the compound `O=C1/C(=C/c2ccccc2)CCC/C1=C\c1cccc([N+](=O)[O-])c1`, the IC50 in the series on CCRF-CEM was determined as 2.29 µM; in series [1], 1.7 µM; with L1210, 9.44 µM. Also, in series [2], the logP is 4.9.
For `O=C1/C(=C/c2ccc(Cl)cc2)CCC/C1=C\c1ccc([N+](=O)[O-])cc1`, the results for the IC50 (with CCRF-CEM; in series [1]; with L1210) were 8.18 µM, 9.12 µM and 9.41 µM, respectively. The log partition coefficient (logP) in series [2] was 5.61.
As for `O=C1/C(=C/c2ccc(F)cc2)CCC/C1=C\c1ccc([N+](=O)[O-])cc1`, the IC50 with CCRF-CEM was found to be 18.6 µM; in series [1], 17.1 µM; with L1210, 26.8 µM. For the same compound, in series [2], the logP is 5.08.
The like results for `O=C1/C(=C/c2ccc(Cl)cc2)CCC/C1=C\c1ccccc1[N+](=O)[O-]` were, in that order, 1.75 µM, 3.86 µM, 9.38 µM and 5.38.
The like results for `O=C1/C(=C/c2ccc(F)cc2)CCC/C1=C\c1cccc([N+](=O)[O-])c1` were, in that order, 5.05 µM, 5.12 µM, 16.3 µM and 5.06.
On to `O=C1/C(=C/c2ccccc2)CCC/C1=C\c1ccc([N+](=O)[O-])cc1`, for which the IC50 was 9.32 µM in the series on CCRF-CEM, 8.35 µM in series [1] and 9.8 µM in the series with L1210. In addition, the logP in series [2] is 4.93.
On to `COc1cc(/C=C2\CCC/C(=C\c3ccccc3[N+](=O)[O-])C2=O)cc(OC)c1OC`, for which the results for the concentration for half-maximal inhibition (IC50) (in the series on CCRF-CEM; in series [1]; with L1210) were 0.402 µM, 0.702 µM and 1.52 µM, respectively. For the same compound, the logP in series [2] is 4.33. Moreover, the result in the series with Liver was Active.
Take `COc1ccc(/C=C2\CCC/C(=C\c3ccccc3[N+](=O)[O-])C2=O)cc1`: the IC50 in the series on CCRF-CEM is 7.45 µM; in series [1], 8.9 µM; in the series on L1210, 42.4 µM. Besides, in series [2], the logP is 4.76.
Consider `Cc1ccc(/C=C2\CCC/C(=C\c3cccc([N+](=O)[O-])c3)C2=O)cc1`, for which the IC50 in the series on CCRF-CEM was 10.1 µM; in series [1], 9.53 µM; in the series with L1210 it was 41.8 µM. Besides, the logP in series [2] was 5.35.
